ChEMBL document CHEMBL4373706, “Discovery of Inhibitors of Aurora/PLK Targets as Anticancer Agents” (J Med Chem, 2019)
Converted amounts (≈) assume the structure as drawn. The source made the active and inactive calls. The calls are words filed in the database; no cut-off is given here.

Tests used:
[1] = AUC (0 to infinity) in Sprague-Dawley rat at 50 mg/kg, po administered via gastric gavage by LC-MS/MS analysis; format: ADME, organism-based; design: dose 50 mg/kg, time infinity, route oral; details: in vivo
HCT-116 [2] = experiment: Induction of apoptosis in human HCT116 cells measured after 48 hrs by Annexin V-FITC/propidium iodide staining-based flow cytometry; format: functional, cell-based
HCT-116 [3] = experiment: Antitumor activity against human HCT116 cells xenografted in BALB/c mouse assessed as survival rate at 1 mg/kg, iv administered every 3 days for 60 days relative to control; format: functional; details: HCT-116, iv
[4] = Lipid/water partition coefficient, log D of the compound; format: physicochemical
HCT-116 [5] = experiment: Antitumor activity against human HCT116 cells xenografted in BALB/c mouse assessed as mean survival days at 10 mg/kg, iv administered every 3 days for 60 days (reference value: 25 day); format: functional
[6] = Half life in Sprague-Dawley rat at 50 mg/kg, po administered via gastric gavage by LC-MS/MS analysis; format: ADME, organism-based; details: in vivo
[7] = target: Serine/threonine-protein kinase PLK1 (Homo sapiens, UniProt P53350); experiment: Binding affinity to wild-type human partial length PLK1 (A33 to F325 residues) expressed in mammalian expression system measured after 1 hr by kinomescan method
Serine/threonine-protein kinase PLK1, sequence (P53350 whole entry, the tested form may be a part): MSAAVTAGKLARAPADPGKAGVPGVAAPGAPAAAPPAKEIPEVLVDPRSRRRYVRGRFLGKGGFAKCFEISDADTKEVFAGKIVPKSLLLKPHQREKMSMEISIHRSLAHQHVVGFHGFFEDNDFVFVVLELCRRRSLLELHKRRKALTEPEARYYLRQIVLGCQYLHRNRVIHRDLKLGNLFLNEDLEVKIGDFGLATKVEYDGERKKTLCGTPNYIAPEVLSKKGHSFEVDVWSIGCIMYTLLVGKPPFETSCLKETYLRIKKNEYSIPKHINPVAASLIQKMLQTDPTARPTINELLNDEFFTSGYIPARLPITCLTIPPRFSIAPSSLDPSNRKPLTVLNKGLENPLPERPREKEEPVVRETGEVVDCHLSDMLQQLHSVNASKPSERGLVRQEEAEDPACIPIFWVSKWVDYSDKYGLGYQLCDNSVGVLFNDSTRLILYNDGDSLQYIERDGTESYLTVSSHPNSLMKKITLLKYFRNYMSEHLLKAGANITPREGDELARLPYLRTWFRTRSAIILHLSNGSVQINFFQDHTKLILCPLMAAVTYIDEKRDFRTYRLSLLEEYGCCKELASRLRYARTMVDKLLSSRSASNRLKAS
Summary of the method: (§1)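 KINOMEscan competition binding assay. A 321-kinase panel was first screened at 10 μM compound, and binding affinities were then determined for Aurora and PLK family members.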

A549 = experiment: Antiproliferative activity against human A549 cells measured after 48 hrs by MTT assay; format: functional, cell-based; details: A549, 48 h
Summary of the method: (§2)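 Cells were exposed to a range of compound concentrations for 48 h. MTT reagent was then added and absorbance read at 490 nm. Viability was normalized to vehicle control set as 100%, from n = 3 independent experiments, and IC50 was taken from the dose–response curves.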

HCT-116 [8] = experiment: Cell cycle arrest in human HCT116 cells assessed as accumulation at G2/M phase at 1 uM measured after 24 to 48 hrs by propidium iodide staining-based flow cytometry (reference value: 3.37%); format: functional
Calu-6 = experiment: Antiproliferative activity against human Calu6 cells measured after 48 hrs by MTT assay; format: functional, cell-based; details: Calu-6, 48 h; summary of the method: as §2
Aurora kinase B = Aurora kinase B (Homo sapiens, UniProt Q96GD4); experiment: Binding affinity to wild-type human partial length AURKB (D25 to A303 residues) expressed in mammalian expression system measured after 1 hr by Kinomescan method; summary of the method: as §1
Aurora kinase B, sequence (Q96GD4 whole entry, the tested form may be a part): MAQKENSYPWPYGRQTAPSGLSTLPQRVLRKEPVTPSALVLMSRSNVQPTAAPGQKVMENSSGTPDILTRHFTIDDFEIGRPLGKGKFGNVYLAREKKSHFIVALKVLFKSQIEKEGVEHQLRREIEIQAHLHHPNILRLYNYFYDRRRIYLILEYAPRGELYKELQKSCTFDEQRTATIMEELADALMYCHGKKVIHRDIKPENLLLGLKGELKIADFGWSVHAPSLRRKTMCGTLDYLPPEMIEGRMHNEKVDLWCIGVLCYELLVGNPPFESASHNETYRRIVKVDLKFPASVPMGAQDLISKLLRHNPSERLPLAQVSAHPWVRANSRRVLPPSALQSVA

HCT-116 [9] = experiment: Cell cycle arrest in human HCT116 cells assessed as accumulation at G2/M phase at 10 uM measured after 24 to 48 hrs by propidium iodide staining-based flow cytometry (reference value: 3.37%); format: functional
HCT-116 [10] = experiment: Antiproliferative activity against human HCT116 cells measured after 48 hrs by MTT assay; format: functional, cell-based; details: HCT-116, 48 h; summary of the method: as §2
[11] = Solubility of the compound in water; format: physicochemical
Summary of the method: (§3)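 Solubility of the compound measured at 25±0.2°C, separately in water and in DMSO; reported in µg/mL.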

[12] = Cmax in Sprague-Dawley rat at 10 mg/kg, iv administered […] by LC-MS/MS analysis; format: ADME, organism-based; design: dose 10 mg/kg, route intravenous; details: in vivo
MCF7 = experiment: Antiproliferative activity against human MCF7 cells measured after 48 hrs by MTT assay; format: functional, cell-based; details: MCF7, 48 h; summary of the method: as §2
[13] = Toxicity in BALB/c mouse xenografted with human HCT116 cells assessed as change in body weight at 10 mg/kg, iv administered every 3 days for 24 days measured post-last dose; format: organism-based; details: in vivo
[14] = Solubility of the compound in DMSO; format: physicochemical; summary of the method: as §3
HCT-116 [15] = experiment: Antitumor activity against human HCT116 cells xenografted in BALB/c mouse assessed as reduction in tumor growth at 5 mg/kg, iv administered every 3 days for 24 days measured at 3 days interval during compound dosing; format: functional, organism-based
HCT-116 [16] = experiment: Antitumor activity against human HCT116 cells xenografted in BALB/c mouse assessed as mean survival days at 1 mg/kg, iv administered every 3 days for 60 days (reference value: 25 day); format: functional
[17] = AUC (0 to infinity) in Sprague-Dawley rat at 10 mg/kg, iv administered […] by LC-MS/MS analysis; format: ADME, organism-based; design: dose 10 mg/kg, route intravenous, time infinity; details: in vivo
HCT-116 [18] = experiment: Inhibition of colony formation in human HCT116 cells at 10 uM incubated for 48 hrs followed by supplemented with fresh medium every 3 days for 2 weeks by crystal violet staining-based assay; format: functional, cell-based
HCT-116 [19] = experiment: Cell cycle arrest in human HCT116 cells assessed as accumulation at G2/M phase at 5 uM measured after 24 to 48 hrs by propidium iodide staining-based flow cytometry (reference value: 3.37%); format: functional
HCT-116 [20] = experiment: Antitumor activity against human HCT116 cells xenografted in BALB/c mouse assessed as survival rate at 10 mg/kg, iv administered every 3 days for 60 days relative to control; format: functional; details: HCT-116, iv
HCT-116 [21] = experiment: Induction of apoptosis in human HCT116 cells assessed as apoptotic cell population at 5 uM measured after 48 hrs by Annexin V-FITC/propidium iodide staining-based flow cytometry (reference value: 5.9%); format: functional
[22] = target: T1, Mitogen-activated protein kinase 15 (Homo sapiens, UniProt Q8TD08); experiment: Binding affinity to wild-type human partial length ERK8 (M1 to P437 residues) expressed in bacterial expression system measured after 1 hr by kinomescan method; details: pooled result: one value given for 7 cell lines, strains, targets or settings
T1 sequence (Q8TD08 whole entry): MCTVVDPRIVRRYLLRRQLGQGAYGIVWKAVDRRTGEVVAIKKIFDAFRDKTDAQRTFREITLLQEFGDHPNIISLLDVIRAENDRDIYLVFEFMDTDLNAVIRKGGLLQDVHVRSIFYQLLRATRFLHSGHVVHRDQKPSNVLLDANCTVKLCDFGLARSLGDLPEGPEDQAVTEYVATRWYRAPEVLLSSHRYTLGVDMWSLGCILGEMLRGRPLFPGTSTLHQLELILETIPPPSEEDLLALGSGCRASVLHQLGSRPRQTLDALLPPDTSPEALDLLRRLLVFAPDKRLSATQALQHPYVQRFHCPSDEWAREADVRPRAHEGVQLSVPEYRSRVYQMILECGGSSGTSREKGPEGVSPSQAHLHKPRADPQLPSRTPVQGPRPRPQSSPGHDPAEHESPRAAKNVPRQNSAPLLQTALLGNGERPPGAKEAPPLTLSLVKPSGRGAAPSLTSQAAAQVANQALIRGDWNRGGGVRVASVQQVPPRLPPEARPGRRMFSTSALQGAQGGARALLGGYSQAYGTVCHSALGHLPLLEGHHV

HCT-116 [23] = experiment: Antitumor activity against human HCT116 cells xenografted in BALB/c mouse assessed as reduction in tumor size at 10 mg/kg, iv administered every 3 days for 24 days measured at 3 days interval during compound dosing relative to control; format: functional; design: scale not given: the % may be the effect or the level left
HCT-116 [24] = experiment: Cell cycle arrest in human HCT116 cells assessed as increase in accumulation at G2/M phase measured after 24 to 48 hrs by propidium iodide staining-based flow cytometry; format: functional
[25] = target: Serine/threonine-protein kinase PLK3 (Homo sapiens, UniProt Q9H4B4); experiment: Binding affinity to wild-type human partial length PLK3 (A42 to L334 residues) expressed in mammalian expression system measured after 1 hr by kinomescan method; summary of the method: as §1
Serine/threonine-protein kinase PLK3, sequence (Q9H4B4 whole entry, the tested form may be a part): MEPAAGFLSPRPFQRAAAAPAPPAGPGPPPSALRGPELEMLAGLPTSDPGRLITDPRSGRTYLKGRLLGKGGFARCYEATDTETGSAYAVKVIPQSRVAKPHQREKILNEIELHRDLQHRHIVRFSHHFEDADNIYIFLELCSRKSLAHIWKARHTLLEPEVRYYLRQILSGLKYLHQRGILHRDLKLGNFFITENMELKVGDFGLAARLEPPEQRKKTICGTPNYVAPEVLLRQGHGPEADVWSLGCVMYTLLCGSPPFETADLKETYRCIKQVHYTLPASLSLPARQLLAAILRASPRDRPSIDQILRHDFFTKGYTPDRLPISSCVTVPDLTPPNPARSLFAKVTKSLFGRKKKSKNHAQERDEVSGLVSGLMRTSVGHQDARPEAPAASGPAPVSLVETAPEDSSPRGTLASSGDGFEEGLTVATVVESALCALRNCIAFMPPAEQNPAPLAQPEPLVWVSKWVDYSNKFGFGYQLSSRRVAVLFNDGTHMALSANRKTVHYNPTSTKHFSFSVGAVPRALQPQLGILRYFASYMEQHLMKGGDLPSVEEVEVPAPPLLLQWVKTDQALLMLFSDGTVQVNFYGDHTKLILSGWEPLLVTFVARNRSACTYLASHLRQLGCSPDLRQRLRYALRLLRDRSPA

[26] = Oral bioavailability in Sprague-Dawley rat at 50 mg/kg administered via gastric gavage by LC-MS/MS analysis; format: ADME, organism-based; details: in vivo

Question: For O=C(Nc1ccc2cc(C(=O)Nc3nccs3)ccc2c1)c1ccc(Cl)c(Cl)c1, which AUC [1] is on record?
Answer: Its AUC is 819.495 µg·h/mL.

Question: What about the Activity (HCT-116 [2]) of the same molecule?
Answer: Its Activity is “Dose-dependent effect”.

Question: What about the survival at 1 mg/kg (HCT-116 [3]) of the same molecule?
Answer: The survival at 1 mg/kg was > 25%.

Question: And the logD [4]?
Answer: The logD was 4.8.

Question: And the MSD (HCT-116 [5])?
Answer: The MSD was >20 days.

Question: What about the half-life [6] of the same molecule?
Answer: The half-life was 11.8 h.

Question: And the Kd [7]?
Answer: The Kd was 55 nM.

Question: What about the IC50 (A549) of the same molecule?
Answer: The IC50 was 11600 nM.

Question: And the Activity (HCT-116 [8])?
Answer: The Activity was 7.51%.

Question: What about the IC50 (Calu-6) of the same molecule?
Answer: The IC50 was 5300 nM.

Question: And the Kd (Aurora kinase B)?
Answer: Its Kd is 78 nM.

Question: And the Activity (HCT-116 [9])?
Answer: Its Activity is 29.66%.

Question: What about the IC50 (HCT-116 [10]) of the same molecule?
Answer: The IC50 was 400 nM.

Question: What about the solubility [11] of the same molecule?
Answer: Its solubility is 9.6 µg/mL (≈ 21.7 µM).

Question: What about the Cmax [12] of the same molecule?
Answer: The Cmax was 78.5 µg/mL.

Question: And the IC50 (MCF7)?
Answer: Its IC50 is 2300 nM.

Question: And the Activity [13]?
Answer: The Activity was “Toxic”.

Question: And the solubility [14]?
Answer: Its solubility is 286 µg/mL (≈ 647 µM).

Question: What about the Activity (HCT-116 [15]) of the same molecule?
Answer: Its Activity is “Active”.

Question: And the MSD (HCT-116 [16])?
Answer: Its MSD is 37.5 days.

Question: What about the AUC [17] of the same molecule?
Answer: Its AUC is 1260.761 µg·h/mL.

Question: And the inhibition (HCT-116 [18])?
Answer: The inhibition was “Active”.

Question: And the Activity (HCT-116 [19])?
Answer: Its Activity is 10.06%.

Question: What about the survival at 10 mg/kg (HCT-116 [20]) of the same molecule?
Answer: The survival at 10 mg/kg was 80%.

Question: What about the Activity (HCT-116 [21]) of the same molecule?
Answer: The Activity was 61.7%.

Question: What about the Kd [22] of the same molecule?
Answer: The Kd was 5320 nM.

Question: What about the Activity (HCT-116 [23]) of the same molecule?
Answer: Its Activity is 75%.

Question: And the Activity (HCT-116 [24])?
Answer: The Activity was “Dose-dependent effect”.

Question: And the Kd [25]?
Answer: Its Kd is 456 nM.

Question: What about the F [26] of the same molecule?
Answer: Its F is 65%.
